According to ChEMBL document CHEMBL4706489, “Hydrogen sulfide releasing oridonin derivatives induce apoptosis through extrinsic and intrinsic pathways” (Eur J Med Chem, 2020):

What was measured:
HepG2 [1] = test: Induction of cell cycle arrest in human HepG2 cells assessed as accumulation at G1 phase at 2 uM after 48 hrs by propidium iodide staining based flow cytometric analysis (reference value: 49.46 to 50.3%); format: functional
Summary of the method: (§1)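 HepG2 cells were treated with 0, 0.50, 1.0 or 2.0 test agent for 48 h. Cells were washed in cold PBS and fixed in 70% ethanol at −20 °C overnight. DNA-content distribution was measured by flow cytometry. Mean ± SD, three independent experiments.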

[2] = Cytotoxicity against human PBMC cells assessed as cell viability after 72 hrs by MTT assay
K562 [3] = test: Induction of cell cycle arrest in human K562 cells assessed as accumulation at G1 phase at 1 uM after 48 hrs by propidium iodide staining based flow cytometric analysis (reference value: 43.24 to 43.37%); format: functional
HepG2 [4] = test: Induction of cell cycle arrest in human HepG2 cells assessed as accumulation at G1 phase at 1 uM after 48 hrs by propidium iodide staining based flow cytometric analysis (reference value: 49.46 to 50.3%); format: functional; summary of the method: as §1
K562 [5] = test: Induction of cell cycle arrest in human K562 cells assessed as accumulation at G2 phase at 2 uM after 48 hrs by propidium iodide staining based flow cytometric analysis (reference value: 10.96 to 12.03%); format: functional
HepG2 [6] = test: Antiproliferative activity against human HepG2 cells assessed as reduction in cell viability after 72 hrs by MTT assay; conditions: HepG2, 72 h
HepG2 [7] = test: Induction of cell cycle arrest in human HepG2 cells assessed as accumulation at G2 phase at 2 uM after 48 hrs by propidium iodide staining based flow cytometric analysis (reference value: 16.48 to 16.97%); format: functional
HepG2 [8] = test: Induction of cell cycle arrest in human HepG2 cells assessed as accumulation at G2 phase at 1 uM after 48 hrs by propidium iodide staining based flow cytometric analysis (reference value: 16.48 to 16.97%); format: functional; summary of the method: as §1
K562 [9] = test: Induction of cell cycle arrest in human K562 cells assessed as accumulation at S phase at 1 uM after 48 hrs by propidium iodide staining based flow cytometric analysis (reference value: 44.73 to 45.96%); format: functional
HepG2 [10] = test: Induction of cell cycle arrest in human HepG2 cells assessed as accumulation at S phase at 0.5 uM after 48 hrs by propidium iodide staining based flow cytometric analysis (reference value: 33.22 to 33.58%); format: functional
HCT-116 = test: Antiproliferative activity against human HCT-116 cells assessed as reduction in cell viability after 72 hrs by MTT assay; conditions: HCT-116, 72 h
L02 = test: Cytotoxicity against human L02 cells assessed as cell viability after 72 hrs by MTT assay; conditions: L02, 72 h
B16 = test: Antiproliferative activity against mouse B16 cells assessed as reduction in cell viability after 72 hrs by MTT assay; conditions: B16, 72 h
K562 [11] = test: Induction of cell cycle arrest in human K562 cells assessed as accumulation at G1 phase at 2 uM after 48 hrs by propidium iodide staining based flow cytometric analysis (reference value: 43.24 to 43.37%); format: functional
K562 [12] = test: Induction of cell cycle arrest in human K562 cells assessed as accumulation at G1 phase at 0.5 uM after 48 hrs by propidium iodide staining based flow cytometric analysis (reference value: 43.24 to 43.37%); format: functional
MCF7 = test: Antiproliferative activity against human MCF7 cells assessed as reduction in cell viability after 72 hrs by MTT assay; conditions: MCF7, 72 h
K562 [13] = test: Induction of cell cycle arrest in human K562 cells assessed as accumulation at G2 phase at 0.5 uM after 48 hrs by propidium iodide staining based flow cytometric analysis (reference value: 10.96 to 12.03%); format: functional
K562 [14] = test: Induction of cell cycle arrest in human K562 cells assessed as accumulation at G2 phase at 1 uM after 48 hrs by propidium iodide staining based flow cytometric analysis (reference value: 10.96 to 12.03%); format: functional
HepG2 [15] = test: Induction of cell cycle arrest in human HepG2 cells assessed as accumulation at S phase at 1 uM after 48 hrs by propidium iodide staining based flow cytometric analysis (reference value: 33.22 to 33.58%); format: functional
K562 [16] = test: Induction of cell cycle arrest in human K562 cells assessed as accumulation at S phase at 0.5 uM after 48 hrs by propidium iodide staining based flow cytometric analysis (reference value: 44.73 to 45.96%); format: functional
HepG2 [17] = test: Induction of cell cycle arrest in human HepG2 cells assessed as accumulation at G2 phase at 0.5 uM after 48 hrs by propidium iodide staining based flow cytometric analysis (reference value: 16.48 to 16.97%); format: functional; summary of the method: as §1
HepG2 [18] = test: Induction of cell cycle arrest in human HepG2 cells assessed as accumulation at G1 phase at 0.5 uM after 48 hrs by propidium iodide staining based flow cytometric analysis (reference value: 49.46 to 50.3%); format: functional; summary of the method: as §1
K562 [19] = test: Induction of cell cycle arrest in human K562 cells assessed as accumulation at S phase at 2 uM after 48 hrs by propidium iodide staining based flow cytometric analysis (reference value: 44.73 to 45.96%); format: functional
HepG2 [20] = test: Induction of cell cycle arrest in human HepG2 cells assessed as accumulation at S phase at 2 uM after 48 hrs by propidium iodide staining based flow cytometric analysis (reference value: 33.22 to 33.58%); format: functional

C=C1C(=O)[C@]23[C@H](O)[C@H]1CC[C@H]2[C@@]12CO[C@]3(O)[C@@H](O)[C@@H]1C(C)(C)CC[C@@H]2O [ORIDONIN]
Activity (HepG2 [1]): 68% | IC50 [2]: > 50 µM | Activity (K562 [3]): 55.67% | Activity (HepG2 [4]): 61.88% | Activity (K562 [5]): 6.62% | IC50 (HepG2 [6]): 8.95 µM | Activity (HepG2 [7]): 5.8% | Activity (HepG2 [8]): 10.54% | Activity (K562 [9]): 38.54% | Activity (HepG2 [10]): 29.64% | IC50 (HCT-116): 11.7 µM | IC50 (L02): 21.6 µM | IC50 (B16): 24.9 µM | Activity (K562 [11]): 60.6% | Activity (K562 [12]): 46.09% | IC50 (MCF7): 13.8 µM | Activity (K562 [13]): 9.81% | Activity (K562 [14]): 5.79% | Activity (HepG2 [15]): 27.54% | Activity (K562 [16]): 44.1% | Activity (HepG2 [17]): 13.25% | Activity (HepG2 [18]): 57.11% | Activity (K562 [19]): 32.78% | Activity (HepG2 [20]): 26.2%
